Legend:
Format in all cases: functional
Rattus norvegicus [1] = experiment: Antiinflammatory activity in Wistar albino rat assessed as reduction of carrageenan-induced paw edema at 20 mg/kg, po measured after 1 hr by plethysmometer; design: scale not given: the % may be the effect or the level left
Summary of the method: (§1)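 Rats 150e200 g dosed orally with test suspension 20 mg/kg, control given 1 mL of 1% carboxymethyl cellulose suspension. After 30 min, 0.1 mL of 1% carrageenan in normal saline injected subcutaneously into the sub-plantar region of the right hind paw. Paw volume read by plethysmometer at 0 h, 30, 60 and 120 min. Data as mean, one-way ANOVA then Dunnett's t-test.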

Rattus norvegicus [2] = experiment: Analgesic activity in Wistar albino rat assessed as thermal-stimulus induced tail flick latency time at 20 mg/kg measured after 30 mins (reference value: 3.23 +/- 0.005 secs)
Rattus norvegicus [3] = experiment: Analgesic activity in Wistar albino rat assessed as thermal-stimulus induced tail flick latency time at 20 mg/kg measured after 90 mins (reference value: 3.25 +/- 0.005 secs)
Rattus norvegicus [4] = experiment: Antiinflammatory activity in Wistar albino rat assessed as reduction of carrageenan-induced paw edema at 20 mg/kg, po measured after 30 mins by plethysmometer; design: scale not given: the % may be the effect or the level left; summary of the method: as §1
Rattus norvegicus [5] = experiment: Antiinflammatory activity in Wistar albino rat assessed as reduction of carrageenan-induced paw edema at 20 mg/kg, po measured after 2 hrs by plethysmometer; design: scale not given: the % may be the effect or the level left; summary of the method: as §1
Rattus norvegicus [6] = experiment: Analgesic activity in Wistar albino rat assessed as thermal-stimulus induced tail flick latency time at 20 mg/kg measured after 60 mins (reference value: 3.34 +/- 0.005 secs)

| SMILES | Activity (Rattus norvegicus [1]) [%] | Time (Rattus norvegicus [2]) [s] | Time (Rattus norvegicus [3]) [s] | Activity (Rattus norvegicus [4]) [%] | Activity (Rattus norvegicus [5]) [%] | Time (Rattus norvegicus [6]) [s] |
| --- | --- | --- | --- | --- | --- | --- |
| CC(C)Cc1ccc(C(C)c2n[nH]c(=S)n2/N=C/c2c([O-])on[n+]2-c2ccccc2)cc1 (centres undefined) | 39.4 | 5.76 | 6.6 | 32.9 | 50.2 | 6.24 |
| Cc1ccc(-[n+]2noc([O-])c2/C=N/n2c(C(C)c3ccc(CC(C)C)cc3)n[nH]c2=S)cc1 (centres undefined) | 46.9 | 4.99 | 6.92 | 39.2 | 55.4 | 6.11 |
| COc1ccc(-[n+]2noc([O-])c2/C=N/n2c(C(C)c3ccc(CC(C)C)cc3)n[nH]c2=S)cc1 (centres undefined) | 55.2 | 5.41 | 7.23 | 48.6 | 64 | 6.3 |
| CC(C)Cc1ccc(C(C)c2nn(CN3CCOCC3)c(=S)n2/N=C/c2c([O-])on[n+]2-c2ccccc2)cc1 (centres undefined) | 55.3 | 4.92 | 6.9 | 43.7 | 65.3 | 6.1 |
| CC(C)Cc1ccc(C(C)c2nn(CN3CCCCC3)c(=S)n2/N=C/c2c([O-])on[n+]2-c2ccccc2)cc1 (centres undefined) | 56.1 | 4.56 | 6.8 | 45 | 67.9 | 5.73 |
| CCN1CCN(Cn2nc(C(C)c3ccc(CC(C)C)cc3)n(/N=C/c3c([O-])on[n+]3-c3ccccc3)c2=S)CC1 (centres undefined) | 46.9 | 4.4 | 6.41 | 38.7 | 54.5 | 5.39 |
| CC(C)Cc1ccc(C(C)c2nn(CN3CCN(c4ccccc4)CC3)c(=S)n2/N=C/c2c([O-])on[n+]2-c2ccccc2)cc1 (centres undefined) | 34.2 | 4.19 | 6.05 | 27.9 | 38.5 | 5.03 |
| Cc1ccc(-[n+]2noc([O-])c2/C=N/n2c(C(C)c3ccc(CC(C)C)cc3)nn(CN3CCOCC3)c2=S)cc1 (centres undefined) | 53 | 5.15 | 7.12 | 41.9 | 66.6 | 5.91 |
| Cc1ccc(-[n+]2noc([O-])c2/C=N/n2c(C(C)c3ccc(CC(C)C)cc3)nn(CN3CCCCC3)c2=S)cc1 (centres undefined) | 46.9 | 3.92 | 5.1 | 39.1 | 54.1 | 4.31 |
| Cc1ccc(-[n+]2noc([O-])c2/C=N/n2c(C(C)c3ccc(CC(C)C)cc3)nn(CN3CCN(C)CC3)c2=S)cc1 (centres undefined) | 48.7 | 4.52 | 6.21 | 36.5 | 56.2 | 5.25 |
| Cc1ccc(-[n+]2noc([O-])c2/C=N/n2c(C(C)c3ccc(CC(C)C)cc3)nn(CN3CCN(c4ccccc4)CC3)c2=S)cc1 (centres undefined) | 35.9 | 4.15 | 5.35 | 31.5 | 40.2 | 4.41 |
| COc1ccc(-[n+]2noc([O-])c2/C=N/n2c(C(C)c3ccc(CC(C)C)cc3)nn(CN3CCOCC3)c2=S)cc1 (centres undefined) | 57 | 4.77 | 6.82 | 49 | 65.8 | 5.92 |
| COc1ccc(-[n+]2noc([O-])c2/C=N/n2c(C(C)c3ccc(CC(C)C)cc3)nn(CN3CCCCC3)c2=S)cc1 (centres undefined) | 48.6 | 4.61 | 6.26 | 42.7 | 56.2 | 5.55 |
| CC(C)=CCN1CC[C@]2(C)c3cc(O)ccc3C[C@H]1[C@H]2C [(+)-PENTAZOCINE] | – | 6.25 | 7.45 | – | – | 6.95 |
| COc1ccc2c(c1)c(CC(=O)O)c(C)n2C(=O)c1ccc(Cl)cc1 [INDOMETHACIN] | 65.8 | – | – | 58.1 | 70.1 | – |

Reference: ChEMBL document CHEMBL2040754, “Regioselective reaction: synthesis, characterization and pharmacological activity of some new Mannich and Schiff bases containing sydnone” (2012)
